Data as given in ChEMBL document CHEMBL1649514, “AmpDI is involved in expression of the chromosomal L1 and L2 beta-lactamases of Stenotrophomonas maltophilia” (2009).
≈ marks a conversion by molar mass, not a printed value.

Experiments:
Format in all cases: functional
[1] = tested on: Stenotrophomonas maltophilia; experiment: Antimicrobial activity against ampD1-, ampD2-deficient Stenotrophomonas maltophilia KJ by twofold serial agar dilution method
Method in brief: (§1)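 MICs by standard twofold serial agar dilution following CLSI guidelines, done in triplicate. Strains were wild-type clinical isolate KJ, which produces L1 and L2 β-lactamases, and its isogenic ampDI, ampDII and ampDI/ampDII deletion mutants. For cefepime, imipenem and meropenem, MICs were instead read from Etest strips per the manufacturer's instructions.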

[2] = tested on: Stenotrophomonas maltophilia; experiment: Antimicrobial activity against ampD1-deficient Stenotrophomonas maltophilia KJ by twofold serial agar dilution method; method in brief: as §1
[3] = tested on: Stenotrophomonas maltophilia; experiment: Antimicrobial activity against Stenotrophomonas maltophilia KJ by twofold serial agar dilution method; method in brief: as §1
[4] = tested on: Stenotrophomonas maltophilia; experiment: Antimicrobial activity against ampD2-deficient Stenotrophomonas maltophilia KJ by twofold serial agar dilution method; method in brief: as §1

Row | SMILES | MIC [1] [µg/mL] | MIC [2] [µg/mL] | MIC [3] [µg/mL] | MIC [4] [µg/mL]
1 | C[C@H]1[C@H](NC(=O)/C(=N\OC(C)(C)C(=O)O)c2csc(N)n2)C(=O)N1S(=O)(=O)O [AZTREONAM] | > 2050 | > 2050 | > 2050 | > 2050
2 | CC1(C)S[C@@H]2[C@H](NC(=O)C(C(=O)O)c3ccccc3)C(=O)N2[C@H]1C(=O)O (stereo partly specified) [CARBENICILLIN] | 1020 (≈ 2710 µM) | 1020 (≈ 2710 µM) | 1020 (≈ 2710 µM) | 1020 (≈ 2710 µM)
3 | CO[C@@]1(NC(=O)Cc2cccs2)C(=O)N2C(C(=O)O)=C(COC(N)=O)CS[C@@H]21 [CEFOXITIN] | 1020 (≈ 2400 µM) | 1020 (≈ 2400 µM) | 1020 (≈ 2400 µM) | 1020 (≈ 2400 µM)
4 | CO/N=C(\C(=O)N[C@@H]1C(=O)N2C(C(=O)O)=C(CSc3nc(=O)c(O)nn3C)CS[C@H]12)c1csc(N)n1 [CEFTRIAXONE] | 256 (≈ 462 µM) | 256 (≈ 462 µM) | 256 (≈ 462 µM) | 256 (≈ 462 µM)
5 | CCN1CCN(C(=O)N[C@@H](C(=O)N[C@@H]2C(=O)N3[C@@H]2SC(C)(C)[C@@H]3C(=O)O)c2ccccc2)C(=O)C1=O [PIPERACILLIN] | 1020 (≈ 1980 µM) | 1020 (≈ 1980 µM) | 1020 (≈ 1980 µM) | 1020 (≈ 1980 µM)

Now from value to molecule:

Row | MIC [1] [µg/mL] | MIC [2] [µg/mL] | MIC [3] [µg/mL] | MIC [4] [µg/mL] | SMILES
6 | 96 (≈ 200 µM) | 96 (≈ 200 µM) | 64 (≈ 133 µM) | 64 (≈ 133 µM) | CO/N=C(\C(=O)N[C@@H]1C(=O)N2C(C(=O)[O-])=C(C[N+]3(C)CCCC3)CS[C@H]12)c1csc(N)n1 [CEFEPIME]
7 | 2050 (≈ 4830 µM) | 2050 (≈ 4830 µM) | 2050 (≈ 4830 µM) | 2050 (≈ 4830 µM) | CO/N=C(\C(=O)N[C@@H]1C(=O)N2C(C(=O)O)=C(COC(N)=O)CS[C@H]12)c1ccco1 [CEFUROXIME]
8 | > 32 | > 32 | > 32 | > 32 | C[C@@H](O)[C@H]1C(=O)N2C(C(=O)O)=C(SCCNC=N)C[C@H]12 [IMIPENEM ANHYDROUS]
9 | > 32 | > 32 | > 32 | > 32 | C[C@@H](O)[C@H]1C(=O)N2C(C(=O)O)=C(S[C@@H]3CN[C@H](C(=O)N(C)C)C3)[C@H](C)[C@H]12 [MEROPENEM]
